Measured values published in PMC4076841 (Biomaterials, 2014).

How the values were obtained:
[1] = Biodistribution of Pt in A375M tumor-bearing mice; type: in vivo; settings: 1 mg/kg Pt IV, 24 h post injection
[2] = Toxicity and pathology studies; type: in vivo, mice
Summary of the method: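 Female athymic nude mice (5–6 wk, 18–22 g) were dosed IV weekly during therapeutic treatment. Mice for histology received four doses of 1 mg/kg each. Serum AST, ALT and BUN were measured, with BUN taken 7 days after the last dose. Heart, liver, spleen, lung and kidney were formalin-fixed, H&E-stained and imaged by light microscopy. Data are mean ± SEM, compared by one-way ANOVA.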

[3] = cited from earlier work
[4] = cited from earlier work; remark: listed apart in the source

accumulation in tumors, injected dose (ID) per gram [1]	SMILES	nephrotoxicity (kidney H&E histology) ([2]; four doses, 1 mg/kg each)	BUN versus control group ([2]; measured 7 days after the last treatment)	ALT ([2]; serum, after treatment)	AST ([2]; serum, after treatment)	solubility in water and organic solvents [3]	anti-tumor efficacy [4]
1.2 % ID/g	[NH2][Pt]([NH2])([Cl])[Cl] [CDDP, cisplatin]	glomeruloscelorsis, tubular cell atrophy, and cystic dilatation of renal tubes	no significant difference	fell within the normal range	fell within the normal range		
	[NH2][Pt]([NH2])([I])[I] [CDDP-I, iodinated cisplatin]					insolubility	ineffective
